According to ChEMBL document CHEMBL4823260, “From High-Throughput Screening to Target Validation: Benzo[d]isothiazoles as Potent and Selective Agonists of Human Transient Receptor Potential Cation Channel Subfamily M Member 5 Possessing In Vivo Gastrointestinal Prokinetic Activity in Rodents” (J Med Chem, 2021):

Assays:
[1] = Intrinsic clearance in human liver microsomes assessed per mg protein incubated up to 30 mins in presence of NADPH by LC-MS/MS analysis; type: ADME, Microsome
[2] = molecular target: T1, Transient receptor potential cation channel subfamily M member 5 (Homo sapiens, UniProt Q9NZQ8); experiment: Agonist activity at human TRPM5 expressed in CHO-K1 cells maintained at 80 mV final holding potential by syncroPatch assay; type: cell-based
T1 sequence (Q9NZQ8 whole entry): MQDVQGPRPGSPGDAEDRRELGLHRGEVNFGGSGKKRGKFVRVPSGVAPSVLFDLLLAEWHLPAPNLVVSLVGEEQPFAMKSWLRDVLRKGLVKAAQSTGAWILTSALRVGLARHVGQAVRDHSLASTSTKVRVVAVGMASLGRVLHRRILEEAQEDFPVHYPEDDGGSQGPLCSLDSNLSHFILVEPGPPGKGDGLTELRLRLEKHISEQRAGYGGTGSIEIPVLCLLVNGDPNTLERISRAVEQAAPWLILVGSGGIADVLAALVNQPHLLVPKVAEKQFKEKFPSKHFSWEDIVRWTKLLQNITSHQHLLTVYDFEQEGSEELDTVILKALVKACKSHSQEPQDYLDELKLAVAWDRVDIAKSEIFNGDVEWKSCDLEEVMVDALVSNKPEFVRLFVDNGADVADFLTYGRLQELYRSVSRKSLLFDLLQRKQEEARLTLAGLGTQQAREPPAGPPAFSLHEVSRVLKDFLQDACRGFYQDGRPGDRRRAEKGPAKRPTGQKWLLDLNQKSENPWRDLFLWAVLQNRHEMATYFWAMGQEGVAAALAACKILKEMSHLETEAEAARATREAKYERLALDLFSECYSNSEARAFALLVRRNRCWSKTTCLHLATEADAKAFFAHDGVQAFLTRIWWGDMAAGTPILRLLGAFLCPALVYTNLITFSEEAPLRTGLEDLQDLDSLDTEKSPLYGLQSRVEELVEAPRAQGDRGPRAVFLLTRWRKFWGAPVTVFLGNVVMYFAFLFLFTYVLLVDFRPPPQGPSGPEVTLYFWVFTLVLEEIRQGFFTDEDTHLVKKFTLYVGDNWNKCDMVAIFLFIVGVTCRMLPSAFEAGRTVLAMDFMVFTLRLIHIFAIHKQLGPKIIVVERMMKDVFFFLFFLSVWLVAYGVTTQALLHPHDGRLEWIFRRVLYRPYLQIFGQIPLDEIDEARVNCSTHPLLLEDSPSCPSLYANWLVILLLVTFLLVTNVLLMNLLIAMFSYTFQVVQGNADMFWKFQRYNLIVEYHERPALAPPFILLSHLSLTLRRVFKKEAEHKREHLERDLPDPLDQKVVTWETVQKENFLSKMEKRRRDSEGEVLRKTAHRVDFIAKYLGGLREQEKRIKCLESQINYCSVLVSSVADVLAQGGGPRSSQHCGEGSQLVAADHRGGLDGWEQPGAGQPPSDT
How it was run: (§1)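 SyncroPatch 384 whole-cell recording at rt on CHO-K1 cells stably expressing human or mouse TRPM5. Intracellular solution had 2 mM Na-ATP and 5 μM free Ca2+. Cumulative doses 0.03–31.6 μM in 0.5% DMSO, 150 s each after 180 s vehicle. Current measured at the end of the +80 mV step, normalized to vehicle; pEC50 is the mean of ≥2 independent experiments.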

[3] = molecular target: T2, Transient receptor potential cation channel subfamily M member 5 (Mus musculus, UniProt Q9JJH7); experiment: Agonist activity at mouse TRPM5 expressed in CHO-K1 cells maintained at 80 mV final holding potential by syncroPatch assay; type: cell-based; how it was run: as §1
T2 sequence (Q9JJH7 whole entry): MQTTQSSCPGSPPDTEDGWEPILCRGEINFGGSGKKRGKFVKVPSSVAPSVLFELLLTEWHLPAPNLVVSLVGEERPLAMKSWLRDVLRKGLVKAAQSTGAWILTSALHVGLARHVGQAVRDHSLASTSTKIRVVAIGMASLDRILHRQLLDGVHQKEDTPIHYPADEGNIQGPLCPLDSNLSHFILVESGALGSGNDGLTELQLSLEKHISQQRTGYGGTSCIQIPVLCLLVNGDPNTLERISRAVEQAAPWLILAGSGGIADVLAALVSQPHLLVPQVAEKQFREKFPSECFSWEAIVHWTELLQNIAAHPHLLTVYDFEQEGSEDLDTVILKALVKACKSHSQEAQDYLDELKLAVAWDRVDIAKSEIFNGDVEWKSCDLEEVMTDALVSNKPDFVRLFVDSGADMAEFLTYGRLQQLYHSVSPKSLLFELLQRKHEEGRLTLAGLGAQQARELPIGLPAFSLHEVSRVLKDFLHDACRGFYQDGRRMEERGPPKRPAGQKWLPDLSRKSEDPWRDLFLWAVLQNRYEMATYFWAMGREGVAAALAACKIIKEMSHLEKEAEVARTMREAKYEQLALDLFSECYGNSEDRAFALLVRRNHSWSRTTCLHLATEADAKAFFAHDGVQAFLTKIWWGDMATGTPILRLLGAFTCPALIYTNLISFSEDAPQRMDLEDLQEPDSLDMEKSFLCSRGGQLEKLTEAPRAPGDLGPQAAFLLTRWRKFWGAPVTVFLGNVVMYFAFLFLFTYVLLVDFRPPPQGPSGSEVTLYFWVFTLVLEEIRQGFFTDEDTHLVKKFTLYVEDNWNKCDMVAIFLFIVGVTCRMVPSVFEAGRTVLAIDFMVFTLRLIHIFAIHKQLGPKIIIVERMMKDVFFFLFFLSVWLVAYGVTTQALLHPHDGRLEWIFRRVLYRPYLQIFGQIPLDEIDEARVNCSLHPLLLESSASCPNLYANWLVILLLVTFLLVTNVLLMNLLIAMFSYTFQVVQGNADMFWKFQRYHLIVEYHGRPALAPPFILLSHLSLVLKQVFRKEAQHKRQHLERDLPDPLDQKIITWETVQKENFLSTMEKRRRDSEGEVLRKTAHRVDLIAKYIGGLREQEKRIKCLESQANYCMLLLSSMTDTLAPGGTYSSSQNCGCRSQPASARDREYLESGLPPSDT

[4] = molecular target: Transient receptor potential cation channel subfamily M member 8 (Homo sapiens, UniProt Q7Z2W7); experiment: Agonist activity at human TRPM8 expressed in HEK cells assessed as increase in menthol-induced intracellular calcium level measured after 1 hr by FLIPR assay; type: cell-based
How it was run: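 HEK cells with stable hTRPM8, 20,000/well on poly-D-lysine plates 24 h ahead. Loaded with calcium-6 dye and 2.5 mM probenecid, 1 h at 37 °C then 1 h at rt. First-addition calcium rise scaled to (−)menthol 100 μM final (100% control); pEC50 derived from the concentration–response. Final DMSO 0.5%; assay at rt.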

[5] = Protein binding in human plasma assessed as unbound fraction measured after 5 hrs by equilibrium dialysis based HPLC/UPLC-MS/MS analysis; type: ADME, cell-free
[6] = Apparent permeability across apical to basolateral membrane in human Caco-2 cells incubated for 30 mins by LC-MS/MS analysis; type: ADME, cell-based

Transient receptor potential cation channel subfamily M member 8, sequence (Q7Z2W7 whole entry): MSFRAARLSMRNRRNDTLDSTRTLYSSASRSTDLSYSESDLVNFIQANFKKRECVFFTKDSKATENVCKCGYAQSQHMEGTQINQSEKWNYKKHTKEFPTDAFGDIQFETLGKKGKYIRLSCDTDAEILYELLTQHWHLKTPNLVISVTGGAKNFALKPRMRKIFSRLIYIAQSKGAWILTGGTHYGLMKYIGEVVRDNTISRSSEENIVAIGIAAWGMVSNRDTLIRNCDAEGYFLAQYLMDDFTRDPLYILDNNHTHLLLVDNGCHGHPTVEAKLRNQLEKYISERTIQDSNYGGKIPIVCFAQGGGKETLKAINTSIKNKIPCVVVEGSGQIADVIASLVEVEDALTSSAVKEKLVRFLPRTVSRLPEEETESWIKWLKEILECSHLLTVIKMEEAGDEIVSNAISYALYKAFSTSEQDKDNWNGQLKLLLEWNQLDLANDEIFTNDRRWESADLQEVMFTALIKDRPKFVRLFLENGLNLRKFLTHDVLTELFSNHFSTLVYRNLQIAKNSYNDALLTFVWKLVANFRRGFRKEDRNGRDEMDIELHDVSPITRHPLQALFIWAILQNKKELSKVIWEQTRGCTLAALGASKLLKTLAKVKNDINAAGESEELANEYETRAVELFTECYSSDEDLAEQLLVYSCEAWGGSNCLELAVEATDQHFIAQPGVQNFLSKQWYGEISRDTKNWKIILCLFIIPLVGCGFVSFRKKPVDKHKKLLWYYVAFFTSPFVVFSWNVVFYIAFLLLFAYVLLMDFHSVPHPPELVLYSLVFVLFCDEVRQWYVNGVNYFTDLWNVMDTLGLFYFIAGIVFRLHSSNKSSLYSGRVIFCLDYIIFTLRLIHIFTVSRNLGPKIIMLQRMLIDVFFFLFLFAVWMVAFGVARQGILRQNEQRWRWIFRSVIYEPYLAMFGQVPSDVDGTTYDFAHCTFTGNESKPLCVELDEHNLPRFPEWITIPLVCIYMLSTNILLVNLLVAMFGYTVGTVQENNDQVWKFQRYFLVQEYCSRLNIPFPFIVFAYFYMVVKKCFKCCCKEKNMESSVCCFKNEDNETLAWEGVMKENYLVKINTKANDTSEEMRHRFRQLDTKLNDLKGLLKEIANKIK

In the case of `Clc1cnc(CNc2cc3sncc3cc2Cl)s1`, the microsomal CLint [1] is reported as 172 µL/min/mg, the EC50 [2] is reported as 7.94 nM and the EC50 [3] is reported as 15.8 nM. The EC50 [4] was > 15800 nM, the fraction unbound at 5 h [5] was < 0.01 and the Papp A→B at 0.5 h [6] was 4.1 ×10⁻⁶ cm/s.

`Clc1cnc(CNc2ccc3cnsc3c2)s1` showed a microsomal CLint [1] of 146 µL/min/mg, an EC50 [2] of 43.7 nM and an EC50 [3] of 43.7 nM. For the same compound, the EC50 [4] was > 15800 nM, the fraction unbound at 5 h [5] was < 0.01 and the Papp A→B at 0.5 h [6] was 10.7 ×10⁻⁶ cm/s.

Compound `Clc1cnc(CNc2ccc3sncc3c2)s1` has a microsomal CLint [1] of 193 µL/min/mg, an EC50 [2] of 89.1 nM and an EC50 [3] of 85.1 nM. The EC50 [4] was > 15800 nM, the fraction unbound at 5 h [5] was < 0.01 and the Papp A→B at 0.5 h [6] was 12.6 ×10⁻⁶ cm/s.
